{"source": "ChEMBL document CHEMBL3994675", "about": "“Carbamylmethyl Mercaptoacetate Thioether: A Novel Scaffold for the Development of L1 Metallo-β-lactamase Inhibitors” (ACS Med Chem Lett, 2017)", "key": {"L929": {"tested_on": "L929", "assay": "Cytotoxicity against mouse L929 cells assessed as reduction in cell viability up to 400 uM after 48 hrs by CCK assay", "type": "cell-based", "conditions": "l929, 48 h", "method_in_brief": "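L-929 mouse fibroblasts exposed to compound at 12.5, 25, 50, 100, 200 and 400 μM working concentrations; cell viability measured.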"}, "Escherichia coli [1]": {"tested_on": "Escherichia coli", "assay": "Growth inhibition of Escherichia coli DH10B harboring pBC SK(+)-L1 at 1024 ug/ml after 12 hrs macrodilution broth method", "design": "species or system K-12 substr. DH10B", "method_in_brief": "(§1)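 Cefazolin MIC determined for E. coli DH10B carrying pBC SK(+)-L1 and for E. coli not expressing L1, with and without compound.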"}, "[2]": {"assay": "Inhibition of L1 (unknown origin) expressed in Escherichia coli DH10B harboring pBC SK(+)-L1 assessed as potentiation of cefazolin-induced antibacterial activity by measuring cefazolin MIC at 1024 ug/ml after 12 hrs macrodilution broth method", "method_in_brief": "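Cefazolin MICs were read for E. coli DH10B carrying pBC SK(+)-L1 across a series of inhibitor concentrations. Cefazolin alone (no inhibitor) on the same strain served as the reference MIC. E. coli not expressing L1 was tested alongside as the susceptible comparator.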"}, "[3]": {"assay": "Chemical stability in pH 7 Tris buffer after 4 days by UV-Visible spectral analysis", "type": "physicochemical", "conditions": "pH 7, 96 h", "method_in_brief": "(§2)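 Compounds incubated in aqueous solution at pH 5.0, 7.0 and 9.0 for 4 days; stability followed by UV-vis spectra.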"}, "[4]": {"assay": "Inhibition of L1 (unknown origin) expressed in Escherichia coli BL21(DE3) using cefazolin as substrate preincubated for 30 mins followed by substrate addition by UV-Visible spectrophotometric method", "method_in_brief": "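L1 IC50 measured in 30 mM Tris, pH 8.5, with cefazolin as substrate and inhibitor at 0.1–20 μM. Run in triplicate; mean ± SD reported.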"}, "[5]": {"assay": "Inhibition of IMP1 (unknown origin) expressed in Escherichia coli BL21(DE3) at 100 uM using cefazolin as substrate preincubated for 3 to 60 mins followed by substrate addition by UV-Visible spectrophotometric method", "conditions": "TDE = time-dependent effect", "method_in_brief": "(§3)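 Purified enzyme preincubated with 100 μM inhibitor in its enzyme-specific buffer, then substrate added: 50 μM cefazolin for IMP-1 and L1, 40 μM imipenem for ImiS. Hydrolysis followed by UV-vis spectrophotometry. Preincubation times of 3–60 min were tested. % inhibition = activity without inhibitor (100%) minus residual activity.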"}, "Escherichia coli [6]": {"tested_on": "Escherichia coli", "assay": "Growth inhibition of Escherichia coli DH10B at 1024 ug/ml after 12 hrs macrodilution broth method", "design": "species or system K-12 substr. DH10B", "method_in_brief": "as §1"}, "[7]": {"assay": "Chemical stability in pH 9 Tris buffer after 4 days by UV-Visible spectral analysis", "type": "physicochemical", "conditions": "pH 9, 96 h", "method_in_brief": "as §2"}, "[8]": {"assay": "Chemical stability in pH 5 Tris buffer after 4 days by UV-Visible spectral analysis", "type": "physicochemical", "conditions": "pH 5, 96 h", "method_in_brief": "as §2"}, "[9]": {"assay": "Inhibition of ImiS (unknown origin) expressed in Escherichia coli BL21(DE3) at 100 uM using imipenem as substrate preincubated for 30 mins followed by substrate addition by UV-Visible spectrophotometric method relative to control", "method_in_brief": "as §3"}, "[10]": {"assay": "Inhibition of L1 (unknown origin) expressed in Escherichia coli BL21(DE3) at 100 uM using cefazolin as substrate preincubated for 30 mins followed by substrate addition by UV-Visible spectrophotometric method relative to control", "method_in_brief": "as §3"}, "[11]": {"assay": "Inhibition of L1 (unknown origin) expressed in Escherichia coli BL21(DE3) using cefazolin as substrate by ITC", "method_in_brief": "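Isothermal titration calorimetry at 25 °C with 5 nM L1, 160 μM cefazolin and inhibitor at 0–100 μM; hydrolysis progress monitored as heat flow. Rates from runs at different substrate concentrations plotted against substrate concentration at 0, 50 and 100 μM inhibitor.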"}, "[12]": {"assay": "Inhibition of L1 (unknown origin) expressed in Escherichia coli BL21(DE3) at 100 uM using cefazolin as substrate preincubated for 3 to 60 mins followed by substrate addition by UV-Visible spectrophotometric method relative to control", "conditions": "TDE = time-dependent effect", "method_in_brief": "as §3"}, "[13]": {"assay": "Inhibition of ImiS (unknown origin) expressed in Escherichia coli BL21(DE3) at 100 uM using imipenem as substrate preincubated for 3 to 60 mins followed by substrate addition by UV-Visible spectrophotometric method relative to control", "conditions": "TDE = time-dependent effect", "method_in_brief": "as §3"}, "[14]": {"assay": "Inhibition of IMP1 (unknown origin) expressed in Escherichia coli BL21(DE3) at 100 uM using cefazolin as substrate preincubated for 30 mins followed by substrate addition by UV-Visible spectrophotometric method relative to control", "method_in_brief": "as §3"}}, "data": [{"smiles": "Cc1ccc(NC(=O)CSCC(=O)[O-])cc1.[K+]", "values": [{"measurement": "Activity", "setting": "L929", "result": "Non-Toxic"}, {"measurement": "growth inhibition (GI)", "setting": "Escherichia coli [1]", "result": "Non-Toxic"}, {"measurement": "MIC", "setting": "[2]", "result": 16, "unit": "µg/mL"}, {"measurement": "Stability", "setting": "[3]", "result": "Stable"}, {"measurement": "IC50", "setting": "[4]", "result": 410, "unit": "nM"}, {"measurement": "inhibition", "setting": "[4]", "result": "Dose-dependent effect"}, {"measurement": "inhibition", "setting": "[5]", "result": "Tde"}, {"measurement": "growth inhibition (GI)", "setting": "Escherichia coli [6]", "result": "Non-Toxic"}, {"measurement": "Stability", "setting": "[7]", "result": "Stable"}, {"measurement": "Stability", "setting": "[8]", "result": "Stable"}, {"measurement": "inhibition", "setting": "[9]", "result": 52, "unit": "%"}, {"measurement": "inhibition", "setting": "[10]", "result": 97, "unit": "%"}, {"measurement": "inhibition", "setting": "[11]", "result": "Dose-dependent effect"}, {"measurement": "inhibition", "setting": "[12]", "result": "Tde"}, {"measurement": "inhibition", "setting": "[13]", "result": "Tde"}, {"measurement": "inhibition", "setting": "[14]", "result": 37, "unit": "%"}]}]}
